In ChEMBL document CHEMBL1649536, “First report of plasmid-mediated quinolone resistance determinant qnrS1 in an Escherichia coli strain of animal origin in Italy” (2009):
In brackets after ≈: the same amount, converted by molar mass.

How the values were obtained:
Assay type in all cases: functional
Escherichia coli [1] = assay: Antibacterial activity against Escherichia coli 3963 by Etest method
In short: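 Strain 3963 is an E. coli poultry isolate of phylogenetic group D and multilocus sequence type 398. It was picked from 73 poultry isolates with ciprofloxacin MICs of ≥0.125 μg/ml. Resistance categories were assigned by published interpretive criteria.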

Escherichia coli [2] = assay: Antibacterial activity against quinolone-resistant Escherichia coli TOP10-3963 transformant harboring qnrS1 gene by Etest method
In short: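 The transformant was made by extracting plasmid DNA from strain 3963 and transforming competent E. coli TOP10. Transformants were selected on LB agar containing 0.06 μg/ml ciprofloxacin and carried both qnrS1 and blaTEM-1.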

Escherichia coli [3] = assay: Antibacterial activity against Escherichia coli TOP10 by Etest method

## O=C(O)c1cn(C2CC2)c2cc(N3CCNCC3)c(F)cc2c1=O [CIPROFLOXACIN]
Escherichia coli [1]
  MIC: 0.38 µg/mL (≈ 1.15 µM)

## C[C@H]1COc2c(N3CCN(C)CC3)c(F)cc3c(=O)c(C(=O)O)cn1c23.C[C@H]1COc2c(N3CCN(C)CC3)c(F)cc3c(=O)c(C(=O)O)cn1c23.O [LEVOFLOXACIN]
Escherichia coli [2]
  MIC: 0.25 µg/mL
Escherichia coli [3]
  MIC: 0.006 µg/mL

## CO/N=C(\C(=O)N[C@@H]1C(=O)N2C(C(=O)O)=C(COC(C)=O)CS[C@H]12)c1csc(N)n1 [CEFOTAXIME]
Escherichia coli [1]
  MIC: 0.047 µg/mL (≈ 0.103 µM)
Escherichia coli [2]
  MIC: 0.064 µg/mL (≈ 0.141 µM)
Escherichia coli [3]
  MIC: 0.064 µg/mL (≈ 0.141 µM)

## CCn1cc(C(=O)O)c(=O)c2ccc(C)nc21 [NALIDIXIC ACID]
Escherichia coli [1]
  MIC: 16 µg/mL (≈ 68.9 µM)
Escherichia coli [2]
  MIC: 6 µg/mL (≈ 25.8 µM)
Escherichia coli [3]
  MIC: 2 µg/mL (≈ 8.61 µM)

## CC1(C)S[C@@H]2[C@H](NC(=O)[C@H](N)c3ccccc3)C(=O)N2[C@H]1C(=O)O [AMPICILLIN]
Escherichia coli [1]
  MIC: ≥ 256 µg/mL
Escherichia coli [2]
  MIC: ≥ 256 µg/mL
Escherichia coli [3]
  MIC: 6 µg/mL (≈ 17.2 µM)

## CCN1CCN(c2cc3c(cc2F)c(=O)c(C(=O)O)cn3C2CC2)CC1 [ENROFLOXACIN]
Escherichia coli [1]
  MIC: 2 µg/mL (≈ 5.56 µM)
Escherichia coli [2]
  MIC: 0.5 µg/mL (≈ 1.39 µM)
Escherichia coli [3]
  MIC: 0.08 µg/mL (≈ 0.223 µM)

## CO/N=C(\C(=O)N[C@@H]1C(=O)N2C(C(=O)O)=C(CSc3nc(=O)c(O)nn3C)CS[C@H]12)c1csc(N)n1 [CEFTRIAXONE]
Escherichia coli [1]
  MIC: 0.032 µg/mL (≈ 0.0577 µM)
Escherichia coli [2]
  MIC: 0.094 µg/mL (≈ 0.169 µM)
Escherichia coli [3]
  MIC: 0.064 µg/mL (≈ 0.115 µM)
